High-throughput results as filed in PubChem BioAssay.
UPR XBP1 act: activators of adaptive XBP1 UPR arm, primary screen, cell-based, CHO-XBP1 luciferase reporter, luminescence, uHTS; IRE1-XBP1 UPR activation; percent of tunicamycin response, DMSO as zero; AID 463104, 2010; activation, % at 20 µM; actives 0.33% (n = 330,000);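 active means versus positive control, 20 µM dose yields 30% or more activation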
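assay system = CHO-XBP1 luciferase reporter cells | amount = 1000 cells/well | buffer or medium = F12 plus 10% FBS | compound dosing = single point, 20 µM final compound, 1% DMSO | incubation = 16-18 h cell attachment at 37 °C, then 6 h compound exposure | detection = Steady-Glo luminescence read | controls = tunicamycin 10 µg/mL and vehicle-only wells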
CHOP inhibitor: inhibitors of CHOP promoter induction, primary screen, cell-based, unfolded protein response, luciferase reporter | CHO-K1 CHOP-promoter luciferase, tunicamycin-induced, 15-18 h | inhibition, % at 10 µM | actives 3.8% (n = 220,000) | AID 2732, 2010;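 active means compounds that reduced the stress-induced luciferase reporter signal by more than about 70% of percent inhibition, limit read from the data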
TbMetRS inhib: T. brucei MetRS inhibitors, primary screen, biochemical, luminescence | actives 0.4% (n = 360,000) | inhibition, % at 11.9 µM | AID 624268, 2012 | purified T. brucei MetRS, ATP depletion, Kinase-Glo luminescence | methionyl-tRNA synthetase (Trypanosoma brucei brucei);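 active means inhibition above a per-plate cutoff of the control wells' mean inhibition plus 3 SD, cut at about 5.5% in these data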
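Dosing: 11.9 µM compound single dose, 0.9% DMSO; Assay system: purified T. brucei MetRS enzyme; Measured by: Kinase-Glo luciferase luminescence reporting remaining unconsumed ATP; Schedule: 15 min plus 2 h at 25 °C.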
V-ATPase pH: regulators of yeast V-ATPase proton pumping, primary screen, pHLuorin cytosolic pH fluorescence; S. cerevisiae; response, % at 10 µM; actives 0.37% (n = 350,000); in the data active means response mostly above about 7.3%, no sharp cut-off; inactive means mostly below about 5.4%; further: actives read high
UPR CHOP act: activators of apoptotic CHOP UPR arm, primary screen, cell-based, CHO-CHOP luciferase reporter, luminescence, uHTS | UPR activation; percent of tunicamycin response over DMSO baseline | activation, % at 10 µM | actives 0.34% (n = 330,000) | AID 449763, 2010;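 active means at 10 µM dose, activation of 40% or more, normalized to positive control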
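System: CHO CHOP reporter cells. Amount: 500 cells per well. Buffer or medium: F12 medium, 10% FBS. Compound dosing: one dose, 10 µM in 0.5% DMSO. Incubation: 6 h compound exposure at 37 °C after overnight seeding. Technique: Steady-Glo luciferase luminescence. Benchmarks: tunicamycin and DMSO controls.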
Hits are given with their value; 0 = inactive; - = no result shown. Many of the other results were omitted from the sample, so hits are more common in it than they were.

SMILES	UPR XBP1 act	CHOP inhibitor	TbMetRS inhib	V-ATPase pH	UPR CHOP act
CCCC/C(O)=N\S(=O)(=O)c1ccc(N=NN(C)C)cc1	0	0	0	0	0
COc1ccc(CCNC(=O)Cc2cc(OCc3ccccc3)c(OC)cc2[N+](=O)[O-])cc1OC	0	0	0	0	0
CCN(CC)S(=O)(=O)c1ccc(N2CCOCC2)c(NC(=O)Cc2cccc3ccccc23)c1	0	0	0	0	0
COc1c(Br)cc(Br)cc1/C=N/NC(=O)c1cccnc1	0	-	0	0	0
Cc1ccc(-c2nnc(-c3cccc(Br)c3)o2)cc1	0	0	0	0	0
CCN(c1ccccc1)c1ncnc2c1cnn2-c1ccccc1	0	79.5	0	0	0
NC(=S)N=Nc1c(O)n(Cc2ccc(F)cc2)c2ccccc12	0	0	0	0	0
Cc1nc2ccccc2cc1OCc1ccc(Cl)cc1	0	83	0	0	0
Cc1cc(C)n(-c2ccc(C(=O)Nc3nc4ccccc4s3)cc2)n1	0	90	0	0	0
N#Cc1c(NCCN)nc(NCc2ccccc2)c2c1CCN(Cc1ccccc1)C2	-	-	19	0	-
O=S(=O)(c1ccccc1)N1CCN(CCc2ccccc2)CC1	0	-	0	0	0
O=[N+]([O-])c1cc(-c2n[nH]c(-c3ccccc3)n2)cc([N+](=O)[O-])c1	0	94	0	0	0
CCOC(=O)c1c(C)n(C)c2cc(-c3ccc(F)cc3)c(O)cc12	0	79	0	0	0
CCOC(=O)c1cc(CC)sc1NC(=O)COC	0	0	0	0	0
Cc1ccc(N2CCN(C(=O)c3cc(-c4ccc(F)cc4)[nH]c3C)CC2C)cc1 (stereo not drawn)	0	-	0	0	0
O=C(Nc1nc(-c2cccc3ccccc23)cs1)c1cnccn1	0	93	0	0	0
Cc1ccc(-c2nc3cccnc3s2)cc1NC(=O)C1c2ccccc2Oc2ccccc21	0	0	0	0	0
CCCSc1nc(C)c(C(C)=O)cc1C#N	0	70.1	0	0	0
CC(C)(C)c1nc(NC(=O)Nc2ccccc2)sc1Br	0	105	0	0	0
C/C(=N/NC(=O)c1nnn(-c2nonc2N)c1CSc1ccc(C)cc1)c1ccncc1	-	-	0	-	-
Cn1c2c(c(=O)n(C)c1=O)CN(CC1CCCO1)CN2 (stereo not drawn)	0	73	0	0	0
N#CC(C(=O)Nc1cccc(Cl)c1)=C1Nc2ccccc2N1	0	0	0	0	0
Cc1ccc(O)c(C(=O)CC(=O)c2ccc(Cl)cc2)c1	-	-	0	0	-
COc1cccc(/C=N/Nc2nccnc2Cl)c1O	0	74	0	0	0
CC(C)(C)CC(=O)Nc1nn[nH]n1	0	0	0	0	0
SMILES	UPR XBP1 act	CHOP inhibitor	TbMetRS inhib	V-ATPase pH	UPR CHOP act
O=C(c1ccc2ccccc2c1)N1CCN(c2ccc(C(F)(F)F)cn2)CC1	0	89	0	0	0
COc1ccc(NC(=O)NC23CC4(C)CC(C)(CC(C)(C4)C2)C3)cc1OC	0	0	0	0	0
Cc1cc(NC(=O)CCCSc2nc(-c3ccco3)cc(C(F)(F)F)n2)no1	0	88	0	0	0
CC(C)CCNC(=S)Nc1ccc([N+](=O)[O-])cc1	0	0	0	0	0
CCC(=O)Oc1ccc(C(=O)Nc2ccc3c(c2)C(=O)N(C2CCCCC2)C3=O)cc1	0	71	0	0	0
COc1ccc(CC2SC(=Nc3ccc(F)cc3)NC2=O)cc1 (stereo not drawn)	0	0	0	0	0
C#CCNC(=O)C[C@@H]1C[C@@]2(C(=O)OCC)CCCC=C2N(Cc2ccc3c(c2)OCO3)C1=O	-	-	0	-	-
CCOc1ccccc1Oc1cn[nH]c1-c1ccc(O)cc1O	0	-	0	0	0
